# Measurements: ChEMBL document CHEMBL4814057, “4-4-(Anilinomethyl)-3-[4-(trifluoromethyl)phenyl]-1H-pyrazol-1-ylbenzoic acid derivatives as potent anti-gram-positive bacterial agents” (Eur J Med Chem, 2021)
# Active and inactive are the calls of the source. The calls are words filed in the database; no cut-off is given here.
# Columns and labels:
# [1] = Toxicity in CD1 mouse assessed as blood plasma albumin level at 50 mg/kg, ip administered as single dose measured after 24 hrs; format: organism-based; conditions: in vivo
# Summary of the method: (§1)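 Male CD-1 mice, 8 weeks, 32–37 g, n = 10 per dose. Single IP injection at 5, 20 or 50 mg/kg in 0.9% saline, filter-sterilized; saline vehicle group. Blood taken by cardiac puncture 24 h later. 14 plasma markers measured on a chemistry panel, reported as mean ± SE. Toxicity judged by significance versus controls, normal ranges, dose-dependence and consistency across organ markers.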
# [2] = Toxicity in CD1 mouse assessed as effect on calcium level at 50 mg/kg, ip administered as single dose measured after 24 hrs; format: organism-based; conditions: in vivo; summary of the method: as §1
# [3] = system: Staphylococcus aureus; assay: Inhibition of lipid synthesis in Staphylococcus aureus ATCC 29213 at 0.25 times MIC measured by liquid scintillation counter; format: functional
# Summary of the method: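 Early-exponential cells in CAMHBII with drug in triplicate. Lipids extracted with chloroform/water, centrifuged, organic phase dried, then scintillation counted.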
# [4] = Toxicity in CD1 mouse assessed as effect on liver 50 mg/kg, ip administered as single dose measured after 24 hrs by TUNEL assay; format: organism-based; conditions: in vivo
# Summary of the method: (§2)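 Male CD-1 mice, single IP 50 mg/kg in saline; saline control. Acetaminophen 300 mg/kg and cisplatin 20 mg/kg IP as positive controls. At 24 h, liver and kidney paraffin-embedded, 5-µm sections, TUNEL stained with DAPI counterstain, imaged by fluorescence microscopy.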
# [5] = system: Staphylococcus aureus; assay: Antimicrobial activity against methicillin-resistant Staphylococcus aureus ATCC 33591 assessed as bacterial growth inhibitions by CLSI protocol based microdilution method; format: functional
# [6] = system: Staphylococcus aureus; assay: Antibiofilm activity against Staphylococcus aureus UAMS-1 assessed as destruction catheter-associated biofilm formation measured after 48 hrs (reference value: 1.53 x 10^8); format: functional
# Summary of the method: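 Plasma-coated catheters colonised for 24 h at 37 °C with gentle shaking, starting from ~1 × 10^7 CFU of MSSA UAMS-1 in biofilm medium (TSB plus glucose and NaCl). […] Medium renewed at 24 h. Catheters (n = 3) sonicated at 48 h and plated on TSA for CFU per catheter.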
# [7] = system: Enterococcus faecalis; assay: Antimicrobial activity against vancomycin-susceptible Enterococcus faecalis ATCC 29212 assessed as bacterial growth inhibitions by CLSI protocol based microdilution method
# [8] = system: Staphylococcus aureus; assay: Antibacterial activity against vancomycin-intermediate susceptible Staphylococcus aureus ATCC 25923 assessed as bacterial growth inhibition by measuring fold increase in MIC between 14 passages by broth dilution method; format: functional
# [9] = system: Staphylococcus aureus; assay: Antibiofilm activity against Staphylococcus aureus ATCC 25923 assessed as destruction of biofilm formation at 2 times MIC after 24 hrs by crystal violet staining based assay relative to control; format: functional
# Summary of the method: (§3)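 Overnight culture brought to 0.5 McFarland in PBS, diluted 1:100 in CAMHB with 1% glucose. Inhibition: cells plus compound (in DMSO) at 2x, 1x, 0.5xMIC, 24 h at 35 °C, triplicate. Destruction: 24 h biofilm grown without drug, washed, fresh medium with compound, further 24 h. Then washed, dried, 0.1% crystal violet, solubilized in 33% acetic acid, OD 620 nm. Controls are DMSO-only and broth-only wells.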
# [10] = system: Staphylococcus aureus; assay: Inhibition of protein synthesis in Staphylococcus aureus ATCC 29213 at 4 times MIC measured by liquid scintillation counter; format: functional
# [11] = system: Staphylococcus aureus; assay: Antimicrobial activity against methicillin-resistant Staphylococcus aureus ATCC 33592 assessed as bacterial growth inhibitions by CLSI protocol based microdilution method; format: functional
# [12] = system: Staphylococcus aureus; assay: Antibiofilm activity against Staphylococcus aureus ATCC 25923 assessed as destruction of biofilm formation at 0.5 times MIC after 24 hrs by crystal violet staining based assay relative to control; format: functional, organism-based; summary of the method: as §3
# [13] = system: Staphylococcus aureus; assay: Antimicrobial activity against Staphylococcus aureus ATCC 29213 assessed as inhibition of cell wall synthesis at 2 times MIC measured by liquid scintillation counter; format: functional
# Summary of the method: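 Early-exponential cells resuspended in M9 minimal medium, drug (40x stock) in triplicate, 30 min pre-incubation at 37 °C. [14C]N-acetylglucosamine 0.4 µCi/reaction for 45 min at 37 °C. Stopped with 8% SDS, heated 95 °C 30 min, spotted on nitrocellulose, washed with 0.1% SDS, then scintillation counted.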
# [14] = system: Staphylococcus aureus; assay: Antimicrobial activity against methicillin-sensitive Staphylococcus aureus ATCC 29213 by CLSI-based broth microdilution assay; format: functional
# [15] = system: Staphylococcus epidermidis; assay: Antimicrobial activity against methicillin-resistant Staphylococcus epidermidis ATCC 700296 assessed as bacterial growth inhibitions by CLSI protocol based microdilution method; format: functional
# [16] = system: Staphylococcus aureus; assay: Inhibition of DNA synthesis in Staphylococcus aureus ATCC 29213 at 0.25 times MIC measured by liquid scintillation counter; format: functional
# Summary of the method: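 Early-exponential cells in CAMHB added to drug (40x stock) in triplicate, with a no-drug control. After 30 min pre-incubation at room temperature, [3H]thymidine 3.0 µCi/tube (DNA) or [3H]uridine 0.5 µCi/tube (RNA) added for 30 min at room temperature. Stopped with cold TCA, precipitate filtered and washed, then scintillation counted.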
# [17] = Toxicity in CD1 mouse assessed as effect on potassium level at 50 mg/kg, ip administered as single dose measured after 24 hrs; format: organism-based; conditions: in vivo; summary of the method: as §1
# [18] = Toxicity in CD1 mouse assessed as effect on pancreatic amylase level at 50 mg/kg, ip administered as single dose measured after 24 hrs; format: organism-based; conditions: in vivo; summary of the method: as §1
# [19] = Toxicity in CD1 mouse assessed as effect on total bilirubin level at 50 mg/kg, ip administered as single dose measured after 24 hrs; format: organism-based; conditions: in vivo; summary of the method: as §1
# [20] = system: Enterococcus faecium; assay: Antimicrobial activity against vancomycin-resistant Enterococcus faecium clinical isolate 1094112 by CLSI-based broth microdilution assay; format: functional
# [21] = Toxicity in CD1 mouse assessed as effect on alanine transferase level at 50 mg/kg, ip administered as single dose measured after 24 hrs; format: organism-based; conditions: in vivo; summary of the method: as §1
# [22] = system: Enterococcus faecalis; assay: Antibiofilm activity against Enterococcus faecalis ATCC 29212 assessed as destruction of biofilm formation at 2 times MIC after 24 hrs by crystal violet staining based assay relative to control; format: functional; summary of the method: as §3
# [23] = Toxicity in CD1 mouse assessed as effect on kidney 50 mg/kg, ip administered as single dose measured after 24 hrs by TUNEL assay; format: organism-based; conditions: in vivo; summary of the method: as §2
# [24] = system: Staphylococcus aureus; assay: Antimicrobial activity against methicillin-resistant Staphylococcus aureus ATCC 700699 assessed as bacterial growth inhibitions by CLSI protocol based microdilution method; format: functional
# [25] = system: Staphylococcus aureus; assay: Bactericidal activity against Staphylococcus aureus ATCC 33591 assessed as reduction bacterial growth at 4X MIC measured after 4 hrs by time-kill kinetic assay; format: functional
# Summary of the method: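 Log-phase culture diluted to ~5 × 10^6 CFU/ml in warm CAMHB, exposed at 4xMIC, 35 °C. 20 µl samples every 2 h, 10-fold dilutions to 10^-5, 6 × 6 drop plating. CFU/ml counted after 18–24 h at 35 °C; triplicate.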
# [26] = Toxicity in CD1 mouse assessed as effect on glucose level at 50 mg/kg, ip administered as single dose measured after 24 hrs; format: organism-based; conditions: in vivo; summary of the method: as §1
# [27] = system: Staphylococcus aureus; assay: Antibiofilm activity against Staphylococcus aureus ATCC 25923 assessed as destruction of biofilm formation at 1 times MIC after 24 hrs by crystal violet staining based assay relative to control; format: functional; summary of the method: as §3
structure (smiles),measurement,setting,value
O=C(O)c1ccc(-n2cc(CNc3cc(F)cc(C(F)(F)F)c3)c(-c3ccc(C(F)(F)F)cc3)n2)cc1,Activity,[1],Non-Toxic
same,Activity,[2],Non-Toxic
same,inhibition (INH),[3],20.7%
same,Activity,[4],Non-Toxic
same,MIC,[5],0.39 mg/L
same,Activity,[6],4.74 10^5CFU
same,MIC,[7],1.56 mg/L
same,fold change (FC),[8],2
same,Activity,[9],70%
same,inhibition,[10],100%
same,MIC,[11],0.78 mg/L
same,Activity,[12],inactive
same,inhibition (INH),[13],39.5%
same,MIC,[14],2 mg/L
same,MIC,[15],1.56 mg/L
same,inhibition (INH),[16],44%
same,Activity,[17],Non-Toxic
same,Activity,[18],Non-Toxic
same,Activity,[19],Non-Toxic
same,MIC,[20],4 mg/L
same,Activity,[21],Non-Toxic
same,Activity,[22],85%
same,Activity,[23],Non-Toxic
same,MIC,[24],0.78 mg/L
same,Activity,[25],3 log10CFU/ml
same,Activity,[26],Non-Toxic
same,Activity,[27],55%
